Data taken from ChEMBL document CHEMBL4513216, “Probing the Open Global Health Chemical Diversity Library for Multistage-Active Starting Points for Next-Generation Antimalarials” (ACS Infect Dis, 2020).

Test: Toxicity liver stage against HepG2, at 10uM
Assay type: cell-based
Design: test concentration 10 uM, cell line HepG2-A16-CD81EGFP
Conditions: human, HepG2-A16-CD81EGFP cells; read-out: INHIBITION
Method in brief: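 Uninfected HepG2-A16-CD81EGFP cells, 3 × 10^3 per well, 1536-well, plated on prespotted compound at 10 μM final, parasite-free screening media added to match infected plates; puromycin 10 μM positive, DMSO 0.5% negative; run in parallel with 48 h PbLuc assay at 37 °C, 5% CO2; viability by CellTiter-Glo luminescence, normalized to controls.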

Row | SMILES | cytotoxicity at 10 µM
1 | Cc1cn[nH]c1C1COCCN1C(=O)c1cc(F)ccc1F (stereo not given) | -0.658%
2 | COCC(=O)N1CCCCC1c1nc(CN(C)C(C)=O)cc(N(C)C)n1 (stereo not given) | 3.37%
3 | CCCNS(=O)(=O)c1cc2c3c(c1)c(C)cc(=O)n3CCC2 | 3.94%
4 | O=C(C1CC1)N1CCC(c2nc(O)c3c(n2)CCN(C2CCCC2)C3)C1 (stereo not given) | 4.66%
5 | CN1CCC2(CC1)CNC(=O)c1ccccc1O2 | -1.24%
6 | CCc1cnc(CN(C)C(=O)Nc2cnc3c(c2)c(C)nn3C)s1 | 2.37%
7 | Cc1nn(C)c(C)c1C1CCCN1C(=O)c1ccc(C(N)=O)s1 (stereo not given) | -1.52%
8 | COc1cc(Cl)ccc1C(=O)NCc1n[nH]c(C)n1 | -4.07%
9 | O=C(CCc1ccsc1)NCC1CCN(C2CC2)C1 (stereo not given) | 2.63%
10 | Cc1c(C(=O)N2CC(O)C2)nnn1-c1cccc2cnccc12 | 3.04%
11 | CCc1nc(C(=O)N(CC)CC(=O)Nc2cc(Cl)ccc2C)c[nH]1 | 8.44%
12 | CCN1CCC(NC(=O)NC2CCOc3ccc(Br)cc32)CC1 (stereo not given) | -1.15%
13 | CCOC(C)c1nc(CN2CCC(NC(C)C)CC2)cs1 (stereo not given) | 1.1%
14 | COC(=O)c1ccoc1CN(C)CC(=O)N(C)C | 3.39%
15 | Cc1ccc(S(=O)(=O)NC(=O)COc2ccc(CC#N)cc2)s1 | 2.52%
16 | COC(=O)c1cccc(CN(C)Cc2ncnn2C)c1C#N | -4.23%
17 | CCCC1c2ccccc2CCN1CCS(C)(=O)=O (stereo not given) | -0.846%
18 | Cc1cccc(CN2CCn3cc(CNC(=O)CC4CC4)nc3C2)n1 | -73.2%
19 | O=C(c1cccs1)N1CCc2ncc(Cn3cncn3)n2CC1 | -89.8%
20 | Cn1cc(CN2CCCC3(CCN(c4cccnc4)C3=O)C2)cn1 (stereo not given) | -74.9%
21 | CC(C)NC(=O)C1CN(C(=O)N2CCCC2)CC12CCOCC2 (stereo not given) | 1.08%
22 | CCc1ncc2c(n1)CN(c1nccc(C3CCCC3)n1)C2 | -1.16%
23 | Cc1ccc(CN2C[C@H]3OC(=O)N(Cc4ccccn4)[C@H]3C2)o1 | 4.16%

Row | SMILES | cytotoxicity at 10 µM
24 | COc1nccnc1N1CCC2(CC1)[C@H](O)C[C@@H]2OCCN(C)C | 4.56%
25 | O=C(c1ccc(-c2cccc3c2CCNC3)o1)N1CCCCC1 | 3.67%
26 | CCC(NC(=O)C1CCN(C(=O)C2CC2)CC1)c1cn2cccnc2n1 (stereo not given) | 0.0482%
27 | c1cc(CN2CCCC2)cc(-n2ccnc2-c2ccncc2)c1 | -1.37%
28 | O=C(N[C@@H]1CCN(C(=O)c2ccc(F)cc2Cl)C[C@H]1O)c1ccccn1 | -0.0395%
29 | CCCc1cc(NCc2nc(COC)no2)n2nccc2n1 | -0.916%
30 | CCOc1ccccc1CN(CC)Cc1ccc(S(C)(=O)=O)cc1 | -4.6%
31 | O=C(NCc1ccoc1)c1ccc(C2CCCN2CC2CCOCC2)s1 (stereo not given) | 6.7%
32 | CCc1cc(N[C@H]2CCC[C@H]2CO)n2nccc2n1 | -10.1%
33 | CC(C)n1ccnc1C1CCN(C(=O)c2ccc(SCCO)cc2)CC1 | -0.232%
34 | CC(C)c1nc(C2CCCN2C(=O)c2ccc(C#N)cn2)no1 (stereo not given) | -3.19%
35 | Cc1nccn1C1CCCN(C(=O)COCC2CC2)C1 (stereo not given) | -11.7%
36 | Cc1ccc(C)c(CNC(=O)NC(C)(C(=O)O)c2ccco2)c1 (stereo not given) | -10.8%
37 | CN(Cc1cccc(F)c1)C1CCN(CCc2ccccn2)CC1 | -5.38%
38 | CC(=O)NC1CCCN(C(=O)NCc2cccnc2N(C)C)C1 (stereo not given) | -1.97%
39 | Cc1ccc(-c2nc(CN3CCc4nn(C)c(=O)cc4C3)no2)cc1 | -8.38%
40 | Cc1ccc(CN2CCCC3(CCN(S(C)(=O)=O)C3)C2)o1 (stereo not given) | 2.21%
41 | COCCNC(=O)[C@H]1C[C@@H]2CCN(CCc3ccccc3)C[C@@H]2O1 | -74.5%
42 | Cc1ccc(N2CCO[C@H]3CN(Cc4ccncc4)C[C@H]32)nn1 | 1.23%
43 | Cn1cc(CN2CC[C@@H]3[C@@H]2CCN3C(=O)Cc2cccc(F)c2)cn1 | -80%
44 | CN(Cc1cn2c(n1)CN(c1ncc(F)cn1)CC2)Cc1ccco1 | 3.96%
45 | O=C(c1ccncc1F)N1C[C@@H]2CC[C@H]1CN(Cc1cccnc1)C2 | 3.01%
